“Also recorded” adds a separate entry of the source.
Key:
[1] = Tissue stability in rat brain homogenate; format: in vitro ADME; settings: room temperature, 30 min
[2] = Stability in aqueous sodium phosphate buffer; format: physicochemical; settings: sodium phosphate buffer 0.15 M, pH 7.4
Lipophilicity = format: physicochemical; settings: 1-octanol/sodium phosphate buffer, pH 7.4
Summary of the method: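 The 11C-labelled test compound was partitioned between 1-octanol and 0.15 M sodium phosphate buffer, pH 7.4. The aqueous phase left after extraction was analysed by radio-HPLC on C18 with MeOH:H2O:Et3N (92.5:7.5:0.1) at 4.0 mL/min. The result was decay-corrected and corrected for radioligand instability in the buffer.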

cPLA2α [3] = target: T1, cPLA2α (Mus musculus, UniProt P47713); assay: PET imaging in wild type mice with self-block pretreatment; format: in vivo; settings: blocking agent 2 mg/kg i.v. 30 min before radioligand
T1 sequence (P47713 1-748): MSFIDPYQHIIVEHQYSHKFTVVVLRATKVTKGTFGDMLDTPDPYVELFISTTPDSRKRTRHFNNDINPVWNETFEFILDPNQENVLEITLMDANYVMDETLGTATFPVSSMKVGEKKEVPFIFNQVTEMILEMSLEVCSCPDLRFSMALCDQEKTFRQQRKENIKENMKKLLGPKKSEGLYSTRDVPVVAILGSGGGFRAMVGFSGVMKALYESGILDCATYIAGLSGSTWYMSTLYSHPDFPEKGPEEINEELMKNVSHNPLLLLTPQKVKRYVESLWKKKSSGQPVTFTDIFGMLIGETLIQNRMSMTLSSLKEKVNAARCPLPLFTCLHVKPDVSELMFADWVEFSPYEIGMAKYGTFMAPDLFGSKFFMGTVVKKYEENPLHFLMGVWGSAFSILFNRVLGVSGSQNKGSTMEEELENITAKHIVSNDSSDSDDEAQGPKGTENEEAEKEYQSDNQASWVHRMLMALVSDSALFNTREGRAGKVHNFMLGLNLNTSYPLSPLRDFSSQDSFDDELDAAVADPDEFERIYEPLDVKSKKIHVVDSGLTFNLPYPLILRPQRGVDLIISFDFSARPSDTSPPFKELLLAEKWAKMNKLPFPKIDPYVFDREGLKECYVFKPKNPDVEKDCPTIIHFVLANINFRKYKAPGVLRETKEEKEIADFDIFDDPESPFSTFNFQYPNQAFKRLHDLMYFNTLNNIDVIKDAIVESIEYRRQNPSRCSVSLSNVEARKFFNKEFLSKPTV
Summary of the method: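 Wild-type mice under 1.5% isoflurane first received unlabelled blocking agent, 2 mg/kg i.v. via tail-vein catheter. Thirty minutes later they were given about 7.4 MBq of 11C-labelled test compound in ethanol/saline (1:9), ascorbic acid and Tween. MicroPET ran for 100 min. Brain time-activity curves were compared with baseline. Reconstruction used FORE/2D OSEM without attenuation or scatter correction.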

cPLA2α [4] = settings: cPLA2α inhibition; ref [19] and [20]; cited from earlier work
[5] = Distribution into cellular blood elements, monkey blood; format: in vitro ADME; settings: absence of autologous plasma
Summary of the method: (§1)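 Carbon-11 carboxyl-labelled test compound added to freshly drawn heparin-anticoagulated blood. Blood cells were tested with and without autologous plasma, and the fraction of radioactivity bound to cells was determined. Mean ± SD, n = 3.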

P-gp/BCRP = assay: PET imaging in P-gp/BCRP dual knock-out mice; format: in vivo
Summary of the method: (§2)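 Mice under 1.5% isoflurane were given about 7.4 MBq of 11C-labelled test compound i.v. via a tail-vein catheter. Vehicle was ethanol/saline 1:9 with ascorbic acid and Tween. Dynamic microPET ran for 100 min and brain time-activity curves were plotted in SUV. Images were reconstructed by Fourier rebinning and 2D OSEM, with no attenuation or scatter correction.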

[6] = PET imaging in wild type mice, baseline radioactivity uptake; format: in vivo; settings: i.v. injection
Summary of the method: as §2

[7] = Distribution into cellular blood elements, rat blood; format: in vitro ADME; settings: absence of autologous plasma
Summary of the method: as §1

Row | Stability in buffer [2] | Compound | Stability in rat brain homogenate [1] | logD (Lipophilicity) | Effect of pretreatment with non-radioactive ligand on brain time-activity curve (cPLA2α [3]) | IC50 (cPLA2α [4]) | Bound to blood cells [5] | Peak radioactivity in brain (P-gp/BCRP; P-gp/BCRP dual knock-out mice, i.v. injection) | Efflux transporter (P-gp/BCRP) substrate status (P-gp/BCRP; wild type vs dual knock-out mice brain uptake) | Peak radioactivity in brain [6] | Bound to blood cells [7]
1 | 80.3±3.4% | CCCCCCCCc1ccc(OCC(=O)Cn2cc(-c3nc(C)no3)c3cc(C(=O)O)ccc32)cc1 [[^11C]4, 3-(3-methyl-1,2,4-oxadiazol-5-yl)-1-(3-(4-octylphenoxy)-2-oxopropyl)-1H-indole-5-carboxylic acid] | 104% | 1.94 ± 0.15 | – | – | – | – | – | – | –
2 | – | CC(C)C(=O)c1cn(CC(=O)COc2ccc(Oc3ccccc3)cc2)c2ccc(C(=O)O)cc12 [[^11C]1, 3-isobutyryl-1-(2-oxo-3-(4-phenoxyphenoxy)propyl)-1H-indole-5-carboxylic acid] | – | 2.1 ± 0.01 | did not alter | 12 nM | More than 94% | 0.5 SUV | not efflux transporters substrates; also recorded: not a brain P-gp or BRCP efflux transporter substrate | 0.4 SUV | More than 94%
3 | 99.7±0.2% | Cc1noc(-c2cn(CC(=O)COc3ccc(Oc4ccccc4)cc3)c3ccc(C(=O)O)cc23)n1 [[^11C]3, 3-(3-methyl-1,2,4-oxadiazol-5-yl)-1-(2-oxo-3-(4-phenoxyphenoxy)propyl)-1H-indole-5-carboxylic acid] | – | 2.07 ± 0.02 | – | 6.1 nM | – | – | – | – | –

Row | Compound | Stability in buffer [2] | Stability in rat brain homogenate [1] | logD (Lipophilicity) | Effect of pretreatment with non-radioactive ligand on brain time-activity curve (cPLA2α [3]) | IC50 (cPLA2α [4]) | Bound to blood cells [5] | Peak radioactivity in brain (P-gp/BCRP; P-gp/BCRP dual knock-out mice, i.v. injection) | Efflux transporter (P-gp/BCRP) substrate status (P-gp/BCRP; wild type vs dual knock-out mice brain uptake) | Peak radioactivity in brain [6] | Bound to blood cells [7]
4 | CC(=O)c1cn(CC(=O)COc2ccc(Oc3ccc(C(F)(F)F)cc3)cc2)c2ccc(C(=O)O)cc12 [[^11C]2, 3-acetyl-1-(2-oxo-3-(4-(4-(trifluoromethyl)-phenoxy)phenoxy)propyl)-1H-indole-5-carboxylic acid] | 98.4±0.2% | 97.5% | 2.43 ± 0.01 | – | 10 nM | – | – | – | – | –

From PMC6077846 (ChemMedChem, 2018)
